The record followed here is ChEMBL document CHEMBL4311941, “Development of Multifunctional Histone Deacetylase 6 Degraders with Potent Antimyeloma Activity” (J Med Chem, 2019).

Each structure is given as a SMILES string. Active and inactive are the calls of the source. No cut-off for these calls is given here.

The target of test [1] is Protein cereblon/Zinc finger protein Aiolos (Homo sapiens) (UniProt Q96SW2+Q9UKT9). As to the kind of experiment: Protac activity at CRBN/IKZF3 in human MM1S cells assessed as IKZF3 degradation at 100 nM measured after 6 hrs by Western blot analysis. Format: cell-based. An outline of the steps:
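Time course in MM1S cells (1 × 10^6 cells per well, seeded overnight) under 100 nM degrader. Whole-cell RIPA lysates analysed by 7.5−12% SDS-PAGE and PVDF immunoblot. Primary antibody at 4 °C overnight, HRP secondary 1 h, ECL detection with densitometry.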
Background: In western blotting, separated proteins are transferred to a membrane and probed.

Test [2] deals with T1, Protein cereblon/Protein deacetylase HDAC6 (Homo sapiens, UniProt Q9UBN7+Q96SW2). As to the kind of experiment: Protac activity at CRBN/HDAC6 in human MM1S cells assessed as HDAC6 degradation measured after 6 hrs by ELISA. Format: cell-based. In outline:
(§1)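 In-cell ELISA: MM1S cells (5 × 10^4 per well) seeded overnight, treated 6 h (dosed as 5× medium; 0.1 nM–1 μM or 10/100 nM). Fixed in 8% formaldehyde/TBS, permeabilized with 0.1% Triton X, peroxidase quenched with 1% H2O2, blocked in 5% BSA. Anti-HDAC6 rabbit mAb (1:1000, 2 h) then HRP secondary; TMB read as OD450 − OD570. Background wells lacked primary antibody. Signal normalized to Janus Green and to DMSO wells, n = 3. DC50/Dmax from three-parameter fit.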
For orientation: An ELISA detects its analyte on a solid surface through an enzyme-linked reagent.

Test [3] concerns the target T1, Protein cereblon/Protein deacetylase HDAC6. As to the kind of experiment: Protac activity at CRBN/HDAC6 in human MM1S cells assessed as HDAC6 degradation measured after 6 hrs by ELISA relative to control. The class given is cell-based. In outline: as §1
Target sequence in this assay (Q96SW2 whole entry, looked up): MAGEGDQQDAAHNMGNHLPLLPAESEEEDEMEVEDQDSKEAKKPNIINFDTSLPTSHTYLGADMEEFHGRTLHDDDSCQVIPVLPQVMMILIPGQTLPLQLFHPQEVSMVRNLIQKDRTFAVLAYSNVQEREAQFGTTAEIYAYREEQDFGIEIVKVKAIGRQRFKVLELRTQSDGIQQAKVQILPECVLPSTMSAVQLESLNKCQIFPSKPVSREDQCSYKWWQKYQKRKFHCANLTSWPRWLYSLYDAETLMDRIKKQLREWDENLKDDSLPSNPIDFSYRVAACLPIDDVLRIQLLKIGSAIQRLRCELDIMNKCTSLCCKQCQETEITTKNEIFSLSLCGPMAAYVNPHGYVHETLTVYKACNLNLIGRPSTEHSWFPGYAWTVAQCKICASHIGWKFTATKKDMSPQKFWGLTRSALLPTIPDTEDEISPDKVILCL
Target sequence in this assay (Q9UBN7 whole entry, looked up): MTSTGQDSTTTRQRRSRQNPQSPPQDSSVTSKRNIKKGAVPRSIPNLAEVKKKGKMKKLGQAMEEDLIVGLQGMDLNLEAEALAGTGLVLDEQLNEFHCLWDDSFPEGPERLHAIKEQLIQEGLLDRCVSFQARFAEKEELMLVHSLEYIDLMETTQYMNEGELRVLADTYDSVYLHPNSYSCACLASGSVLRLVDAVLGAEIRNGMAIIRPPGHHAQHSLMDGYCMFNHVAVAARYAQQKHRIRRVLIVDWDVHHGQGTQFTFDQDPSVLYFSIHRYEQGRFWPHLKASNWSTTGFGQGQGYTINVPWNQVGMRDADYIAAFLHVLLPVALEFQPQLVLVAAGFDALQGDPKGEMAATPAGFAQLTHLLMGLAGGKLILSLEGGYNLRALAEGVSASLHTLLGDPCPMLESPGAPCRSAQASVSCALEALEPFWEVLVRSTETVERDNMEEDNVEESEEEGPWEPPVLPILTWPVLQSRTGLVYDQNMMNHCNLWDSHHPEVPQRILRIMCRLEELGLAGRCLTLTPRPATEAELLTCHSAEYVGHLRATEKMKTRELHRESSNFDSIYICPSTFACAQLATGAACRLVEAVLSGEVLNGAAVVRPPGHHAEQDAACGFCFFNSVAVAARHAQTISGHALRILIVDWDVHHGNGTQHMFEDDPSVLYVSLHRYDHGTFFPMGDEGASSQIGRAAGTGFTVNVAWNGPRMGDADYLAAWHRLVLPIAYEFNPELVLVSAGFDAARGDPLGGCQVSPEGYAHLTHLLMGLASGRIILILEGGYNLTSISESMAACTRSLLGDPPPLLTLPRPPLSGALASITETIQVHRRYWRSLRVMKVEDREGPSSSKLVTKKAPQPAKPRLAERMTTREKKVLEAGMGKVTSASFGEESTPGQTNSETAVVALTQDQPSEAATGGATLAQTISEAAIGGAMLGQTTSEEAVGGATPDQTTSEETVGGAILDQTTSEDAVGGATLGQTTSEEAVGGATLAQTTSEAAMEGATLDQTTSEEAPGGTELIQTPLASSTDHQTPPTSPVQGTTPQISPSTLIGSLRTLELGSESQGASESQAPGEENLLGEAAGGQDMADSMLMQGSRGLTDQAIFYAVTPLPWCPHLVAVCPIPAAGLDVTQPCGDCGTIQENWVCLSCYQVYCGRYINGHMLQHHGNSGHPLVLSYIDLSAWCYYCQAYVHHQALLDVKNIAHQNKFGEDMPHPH
The target in test [4] is Protein cereblon/Histone deacetylase 3 (Homo sapiens) (UniProt O15379+Q96SW2). As to the kind of experiment: Protac activity at CRBN/HDAC3 in human MM1S cells assessed as HDAC3 degradation measured after 6 hrs by Western blot analysis. The class given is cell-based.
Test [5] has as its target T2, Protein cereblon/Histone deacetylase 4 (Homo sapiens) (UniProt P56524+Q96SW2). The test is described as follows: Protac activity at CRBN/HDAC4 in human MM1S cells assessed as HDAC4 degradation measured after 6 hrs by Western blot analysis. The class given is cell-based.
In test [6] the target is Protein cereblon/Histone deacetylase 1 (Homo sapiens) (UniProt Q13547+Q96SW2). The test is described as follows: Protac activity at CRBN/HDAC1 in human MM1S cells assessed as HDAC1 degradation at 100 nM measured up to 8 hrs by Western blot analysis. Format: cell-based.
In test [7] the target is T1, Protein cereblon/Protein deacetylase HDAC6. The test is described as follows: Protac activity at CRBN/HDAC6 in human A431 cells assessed as HDAC6 degradation up to 3 uM incubated for 12 hrs by Western blot analysis. The class given is cell-based.
Target sequence in this assay (Q96SW2 whole entry, looked up): as the sequence (Q96SW2 whole entry, looked up) above
Target sequence in this assay (Q9UBN7 whole entry, looked up): as the sequence (Q9UBN7 whole entry, looked up) above
Test [8] shares this target. As to the kind of experiment: Protac activity at CRBN/HDAC6 in human A375 cells assessed as HDAC6 degradation up to 1 uM incubated for 6 hrs by Western blot analysis. The class given is cell-based.
Target sequence in this assay (Q96SW2 whole entry, looked up): as the sequence (Q96SW2 whole entry, looked up) above
Target sequence in this assay (Q9UBN7 whole entry, looked up): as the sequence (Q9UBN7 whole entry, looked up) above
The target in the next test is T3, Histone deacetylase 8 (Homo sapiens, UniProt Q9BY41).
T3 sequence (Q9BY41 whole entry): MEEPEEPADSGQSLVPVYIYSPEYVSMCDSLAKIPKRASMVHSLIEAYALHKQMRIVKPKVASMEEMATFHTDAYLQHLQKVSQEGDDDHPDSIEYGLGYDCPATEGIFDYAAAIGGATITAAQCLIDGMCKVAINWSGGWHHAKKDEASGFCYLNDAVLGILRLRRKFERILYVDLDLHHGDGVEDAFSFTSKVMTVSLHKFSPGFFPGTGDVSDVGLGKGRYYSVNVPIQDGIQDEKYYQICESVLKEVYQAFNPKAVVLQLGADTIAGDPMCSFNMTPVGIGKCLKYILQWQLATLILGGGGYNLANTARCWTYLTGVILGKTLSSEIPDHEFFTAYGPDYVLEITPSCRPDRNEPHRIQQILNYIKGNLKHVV
As to the kind of experiment: Inhibition of human N-terminal tagged human HDAC8 expressed in HEK293T/17 using Boc-[TFA-Lys]-AMC as substrate preincubated for 10 mins followed by substrate addition and measured after 60 mins by fluorescence assay.

The next test addresses T4, Histone deacetylase 11 (Homo sapiens, UniProt Q96DB2).
T4 sequence (Q96DB2 whole entry): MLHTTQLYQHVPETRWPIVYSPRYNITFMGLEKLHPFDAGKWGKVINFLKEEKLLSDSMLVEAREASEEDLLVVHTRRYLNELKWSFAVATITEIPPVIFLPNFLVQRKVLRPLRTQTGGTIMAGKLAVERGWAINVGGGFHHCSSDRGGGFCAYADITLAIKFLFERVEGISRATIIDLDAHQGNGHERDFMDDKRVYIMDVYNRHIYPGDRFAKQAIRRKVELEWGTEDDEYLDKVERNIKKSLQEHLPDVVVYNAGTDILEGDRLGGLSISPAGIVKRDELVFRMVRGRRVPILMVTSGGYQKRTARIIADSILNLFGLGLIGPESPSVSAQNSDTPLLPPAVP
The test is described as follows: Inhibition of human N-terminal tagged human HDAC11 expressed in HEK293T/17 using Boc-[TFA-Lys]-AMC as substrate preincubated for 10 mins followed by substrate addition and measured after 60 mins by fluorescence assay.

In test [9] the target is T1, Protein cereblon/Protein deacetylase HDAC6. The test is described as follows: Protac activity at CRBN/HDAC6 in human MM1S cells assessed as HDAC6 degradation at 100 nM measured after 6 hrs in presence of NAE inhibitor MLN 4924 by Western blot analysis. The class given is cell-based.
Target sequence in this assay (Q96SW2 whole entry, looked up): as the sequence (Q96SW2 whole entry, looked up) above
Target sequence in this assay (Q9UBN7 whole entry, looked up): as the sequence (Q9UBN7 whole entry, looked up) above
The target of test [10] is Cereblon/Ikaros (Homo sapiens) (UniProt Q96SW2+Q13422). The test is described as follows: Protac activity at CRBN/IKZF1 in human MM1S cells assessed as IKZF1 degradation at 100 nM measured after 6 hrs in presence of NAE inhibitor MLN 4924 by Western blot analysis. The class given is cell-based. In outline:
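MM1S cells seeded at 1 × 10^6 per well overnight. Pretreated 1 h with pomalidomide, Next-A, MLN 4924 or DMSO, then given 100 nM degrader or DMSO for 6 h. Lysed in RIPA with protease inhibitors, 10−40 μg protein run on SDS-PAGE and transferred to PVDF. Blots probed for IKZF1/IKZF3, detected by ECL and quantified by densitometry.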

For test [11], the target named is T2, Protein cereblon/Histone deacetylase 4 (Homo sapiens). The test is described as follows: Protac activity at CRBN/HDAC4 in human MM1S cells assessed as HDAC4 degradation at 100 nM measured after 6 hrs in presence of proteasome inhibitor MG132 by Western blot analysis. Format: cell-based.
Test [12] has as its system MM1.S. As to the kind of experiment: Effect on HDAC6 mRNA expression in human MM1S cells at 100 nM measured after 6 hrs by SYBR green dye-based qRT-PCR analysis. Format: functional, cell-based. An outline of the steps: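 After treatment, MM1S cells washed twice with cold PBS. Total RNA extracted and normalized, then reverse-transcribed. 10 ng cDNA amplified with SYBR Green: 50 °C 2 min, 95 °C 2 min, then 40 cycles of 95 °C 1 s / 60 °C 30 s, followed by a melt curve. Expression calculated by the 2−ΔΔCt method.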
In general terms: Quantitative PCR measures a nucleic acid by following its amplification.

Test [13] deals with MM1.S. The test is described as follows: Antiproliferative activity against human MM1S cells assessed as reduction in cell viability measured after 72 hrs by resazurin dye based assay. Format: functional. An outline of the steps: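 MM1S cells seeded at 1 × 10^4 per well, left overnight, then given compound or DMSO vehicle (added as 5× dosing medium) for 72 h at 37 °C, 5% CO2. Resazurin added (10× solution, 1 mg/mL), then incubated overnight at 37 °C. OD read at 570 and 600 nm. Viability is relative to vehicle, n = 3. Curves fitted as [inhibitor] vs response (three parameters); test range 0.3 nM–3 μM.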

Test [14] has as its system MM1.S. As to the kind of experiment: Induction of apoptosis in human MM1S cells assessed as cleavage of PARP measured after 48 hrs by Western blot analysis. The class given is functional, cell-based.

T2 sequence (P56524 whole entry, looked up): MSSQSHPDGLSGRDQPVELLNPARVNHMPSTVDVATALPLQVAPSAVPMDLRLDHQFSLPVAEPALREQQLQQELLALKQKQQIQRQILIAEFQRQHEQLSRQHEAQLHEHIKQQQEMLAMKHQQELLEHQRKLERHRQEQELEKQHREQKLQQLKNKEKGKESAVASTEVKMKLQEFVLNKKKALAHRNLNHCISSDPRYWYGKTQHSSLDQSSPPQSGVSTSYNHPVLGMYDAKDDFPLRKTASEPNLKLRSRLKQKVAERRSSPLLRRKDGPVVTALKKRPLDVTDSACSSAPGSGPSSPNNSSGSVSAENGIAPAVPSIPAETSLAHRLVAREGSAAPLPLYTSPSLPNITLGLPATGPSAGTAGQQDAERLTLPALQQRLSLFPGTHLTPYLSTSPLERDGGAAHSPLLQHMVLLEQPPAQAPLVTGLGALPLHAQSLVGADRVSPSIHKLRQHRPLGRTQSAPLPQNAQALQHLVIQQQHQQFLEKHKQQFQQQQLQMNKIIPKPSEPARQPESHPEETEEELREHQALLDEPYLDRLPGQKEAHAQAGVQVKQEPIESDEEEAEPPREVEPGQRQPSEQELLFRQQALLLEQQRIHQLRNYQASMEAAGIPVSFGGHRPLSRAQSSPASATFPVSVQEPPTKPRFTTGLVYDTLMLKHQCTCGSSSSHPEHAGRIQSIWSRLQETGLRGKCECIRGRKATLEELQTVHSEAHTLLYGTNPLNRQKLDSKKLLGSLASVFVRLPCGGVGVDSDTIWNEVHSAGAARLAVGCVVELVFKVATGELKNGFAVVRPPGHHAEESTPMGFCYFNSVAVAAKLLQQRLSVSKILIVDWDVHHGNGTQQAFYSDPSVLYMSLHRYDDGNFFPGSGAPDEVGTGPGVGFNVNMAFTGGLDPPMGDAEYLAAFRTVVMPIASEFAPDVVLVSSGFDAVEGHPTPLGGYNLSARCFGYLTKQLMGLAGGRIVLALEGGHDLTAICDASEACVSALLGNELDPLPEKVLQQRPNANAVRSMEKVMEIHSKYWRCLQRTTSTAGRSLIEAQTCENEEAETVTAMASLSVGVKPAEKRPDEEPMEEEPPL
T2 sequence (Q96SW2 whole entry, looked up): as the sequence (Q96SW2 whole entry, looked up) above
Chain of Protein cereblon/Histone deacetylase 1 (Homo sapiens) (Q13547 whole entry, looked up): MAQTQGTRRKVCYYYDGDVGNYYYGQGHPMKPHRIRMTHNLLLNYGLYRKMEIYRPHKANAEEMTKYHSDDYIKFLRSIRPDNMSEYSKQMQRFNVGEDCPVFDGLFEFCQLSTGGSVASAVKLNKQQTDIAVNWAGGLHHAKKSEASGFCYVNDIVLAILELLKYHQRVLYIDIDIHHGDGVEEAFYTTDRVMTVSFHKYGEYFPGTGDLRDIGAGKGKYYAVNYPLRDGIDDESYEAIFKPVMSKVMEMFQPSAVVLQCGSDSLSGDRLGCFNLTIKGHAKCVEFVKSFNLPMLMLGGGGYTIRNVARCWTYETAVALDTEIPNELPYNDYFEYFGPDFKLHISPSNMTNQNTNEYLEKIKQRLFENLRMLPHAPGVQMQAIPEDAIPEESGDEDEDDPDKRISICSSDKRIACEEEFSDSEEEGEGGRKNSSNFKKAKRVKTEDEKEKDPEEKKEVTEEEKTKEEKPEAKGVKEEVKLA
Chain of Protein cereblon/Histone deacetylase 1 (Homo sapiens) (Q96SW2 whole entry, looked up): as the sequence (Q96SW2 whole entry, looked up) above

As a reminder, the DC50 is the concentration giving 50% degradation. As usually defined, the IC50 is the concentration that gives 50% inhibition. By EC50 is commonly meant the concentration that produces a half-maximal response. As to `CCCCN(Cc1ccc(C(=O)NO)cc1)C(=O)Nc1ccc(OCCCCCn2cc(CNc3cccc4c3C(=O)N(C3CCC(=O)NC3=O)C4=O)nn2)cc1` (stereo unspecified), the outcome (in [1]; in test [7]; in test [8]; in the test on MM1.S [12]) was Active. Further, the half-maximal degradation concentration (DC50) in test [2] was determined as 1.64 nM. For the same compound, in test [3], the %max worked out at 86.3%. The outcome in test [4], in test [5], in test [6], in [9], in test [10] and in [11] was inactive. Moreover, the IC50 against Histone deacetylase 8 and against Histone deacetylase 11 was 300 to 30000 nM in each case. The EC50 with MM1.S [13] was determined as 74.9 nM. The Activity entry in the test on MM1.S [14] was “Dose-dependent effect”.
